High-throughput results: PubChem, Sanford-Burnham Center for Chemical Genomics
SENP1 inh: blocks the human SENP1 SUMO protease catalytic domain | AID 624204 | inhibition, % at 10 µM | 360,000 compounds, 0.21% hits | recombinant SENP1 catalytic domain, CyPet-SUMO1-YPet FRET cleavage;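 active means inhibition at least 30% at 10 µM, raw YFP signal under a set limit, fluorescence ratio 0.5 to 1.5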;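 further: 0% = enzyme with DMSO and 100% = no enzyme wells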
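Test system: recombinant human SENP1 catalytic domain, His6-tagged / Medium: pH 8 Tris buffer with EDTA, NaCl, BME, BSA, NP40, catalase / Also added: SUMO1 FRET substrate flanked by Cypet and Ypet, 25 nM / Times: 50 min reaction at room temperature / Signal: FRET, CFP and YFP emission / Control set: no-enzyme low control and enzyme-plus-DMSO high control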
SENP8 block-1: inhibitors of human SENP8 protease; Q96LD8; recombinant SENP8, Nedd8 substrate fluorescence; inhibition, % at 20 µM; 360,000 compounds, 0.64% hits; AID 602440; in the data active means inhibition mostly above about 40%, no sharp cut-off; inactive means mostly below about 27%
Target sequence (Q96LD8 whole entry, looked up): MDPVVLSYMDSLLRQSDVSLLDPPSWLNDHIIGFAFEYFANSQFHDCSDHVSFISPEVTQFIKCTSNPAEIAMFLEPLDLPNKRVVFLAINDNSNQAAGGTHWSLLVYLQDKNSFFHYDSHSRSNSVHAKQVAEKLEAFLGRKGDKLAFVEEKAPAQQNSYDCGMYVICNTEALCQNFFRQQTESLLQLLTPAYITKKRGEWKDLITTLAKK
SENP6 block: SENP6 protease inhibition; Recombinant SENP6 catalytic domain, aminoluciferin luminescence; inhibition, % at 10 µM; 330,000 compounds, 1.8% hits;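 active means inhibition above about 50% at the single tested dose, limit read from the data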;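 further: plate controls were DMSO wells with enzyme for no effect and DMSO wells lacking enzyme for full effect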
SENP8 block-2: inhibitors of human SENP8 protease | Q96LD8 | purified SENP8, Z-RLRGG-aminoluciferin cleavage, luminescence | inhibition, % at 10 µM | 330,000 compounds, 1.2% hits; in the data active means inhibition above about 50%
SENP7 block: blocks the human protease SENP7; Q9BQF6; recombinant SENP7, Z-RLRGG-aminoluciferin luminescence, 40 min; inhibition, % at 5 µM; 330,000 compounds, 1.5% hits; AID 434973;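 active means inhibition above about 50% at the single test dose, limit read from the data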;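 further: plate controls were DMSO with enzyme for no effect and no enzyme buffer wells for full effect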
Target sequence (Q9BQF6 706-1050 limits assumed): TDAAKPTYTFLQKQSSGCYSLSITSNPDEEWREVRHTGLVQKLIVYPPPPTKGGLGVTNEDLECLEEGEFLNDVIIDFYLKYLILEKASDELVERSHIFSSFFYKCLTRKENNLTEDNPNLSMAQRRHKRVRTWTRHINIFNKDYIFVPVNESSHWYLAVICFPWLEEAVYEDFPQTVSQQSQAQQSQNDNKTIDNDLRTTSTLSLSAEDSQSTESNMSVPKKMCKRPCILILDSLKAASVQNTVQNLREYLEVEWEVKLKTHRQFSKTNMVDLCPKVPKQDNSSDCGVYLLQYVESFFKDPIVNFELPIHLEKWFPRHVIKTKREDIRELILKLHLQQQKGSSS
SENP8 conf: SENP8 (human) inhibition, single concentration confirmation; shares compounds with SENP8 block-1; purified SENP8, Nedd8-AMC/pro-Nedd8 cleavage fluorescence, 30 min; inhibition, % at 25 µM; 1,400 compounds, 15% hits; in the data active means inhibition mostly above about 39%, no sharp cut-off; inactive means mostly below about 34%
* marks the source's active call; other numbers are inactive results. This is a sample that favours compounds with a hit; in the whole collection about 2.5% have one here.

`COc1ccc(C(=O)N/C(=C\c2ccc(-c3cccc([N+](=O)[O-])c3)o2)C(=O)NCCCN2CCOCC2)cc1` gave SENP1 inh 0, SENP8 block-1 35* and SENP8 conf 9.
CC(=O)c1cn(S(=O)(=O)c2ccccc2)c2ccccc12 was read as SENP1 inh -1, SENP8 block-1 1, SENP6 block -11, SENP8 block-2 -12 and SENP7 block -7.
For Cc1cnc(NC(=O)C(C)N2CCN(C)CC2)s1 (centres undefined) the results were SENP1 inh 2, SENP8 block-1 3, SENP6 block -1, SENP8 block-2 -13 and SENP7 block -4.
For COc1ccc2[nH]cc(S(=O)(=O)c3ccc(C)cc3)c2c1 the results were SENP1 inh 0, SENP8 block-1 -6, SENP6 block -23, SENP8 block-2 0 and SENP7 block 9.
`CN1CCN(c2cc(-c3cc(O)c4ncccc4c3)ccn2)CC1` gave SENP1 inh -1, SENP8 block-1 52*, SENP6 block -6, SENP8 block-2 -2, SENP7 block 4 and SENP8 conf 48*.
`C/C(=N\Nc1ccc(S(N)(=O)=O)cc1[N+](=O)[O-])c1ccco1` gave SENP1 inh 5, SENP8 block-1 48*, SENP6 block 0, SENP8 block-2 -8, SENP7 block -4 and SENP8 conf 12.
S=C(NCc1ccco1)Nc1cc(-c2ccccc2)[nH]n1 was read as SENP1 inh 2, SENP8 block-1 -4, SENP6 block 10, SENP8 block-2 -3 and SENP7 block -3.
For COc1cccc(-c2cc(C(=O)N3CCc4ccccc4C3)no2)c1 the results were SENP1 inh -12, SENP8 block-1 58*, SENP6 block 35, SENP8 block-2 3, SENP7 block 7 and SENP8 conf 78*.
CC(=O)[C@@]1(O)Cc2c(O)c3c(c(O)c2[C@H](O[C@H]2C[C@H](N)[C@H](O)[C@H](C)O2)C1)C(=O)c1ccccc1C3=O was read as SENP1 inh 105 and SENP8 block-1 29.
For COC(=O)CCCC1=CC2=CC(=O)C(C)(OC(=O)c3cccs3)C(=O)C2=CN1CCCCO (centres undefined) the results were SENP1 inh -23, SENP8 block-1 53*, SENP6 block 15, SENP8 block-2 7, SENP7 block 2 and SENP8 conf 56*.
For CCSc1ncc(Cl)c(C(=O)Nc2ccccc2Cl)n1 the results were SENP1 inh 2, SENP8 block-1 12, SENP6 block -27, SENP8 block-2 -5 and SENP7 block 9.
`Cc1cc(C)cc(C(=O)NC(CC(N)=O)c2ccc(NCC3CC3)c([N+](=O)[O-])c2)c1` (centres undefined) gave SENP1 inh 4, SENP8 block-1 18, SENP6 block -10, SENP8 block-2 -5 and SENP7 block -4.
For Cc1ccc(C(=O)c2coc3cc([N+](=O)[O-])c(O)c([N+](=O)[O-])c23)cc1 the results were SENP1 inh 5, SENP8 block-1 47*, SENP6 block 9, SENP8 block-2 -12, SENP7 block 1 and SENP8 conf 23.
Screening O=C(Nc1ccc(C(=O)N2CCCC2)cc1)C1CCC1 returned SENP1 inh 0 and SENP8 block-1 2.
CCNc1nc(NC(C)C)nc(N(C#N)C(C)C(=O)N(C)C)n1 (centres undefined) was read as SENP1 inh -1, SENP8 block-1 45*, SENP6 block 17, SENP8 block-2 7, SENP7 block 4 and SENP8 conf -10.
Screening COc1ccc2c(c1)CCc1sc(NC(=O)c3ccco3)nc1-2 returned SENP1 inh -4, SENP8 block-1 -318, SENP6 block -6, SENP8 block-2 4 and SENP7 block 5.
`COc1ccc(CNC(=O)[C@H](Cc2ccccc2)NC(=O)C2CCN(C(=O)[C@H](C)N)CC2)cc1` gave SENP1 inh 5, SENP8 block-1 51*, SENP6 block -4, SENP8 block-2 -1, SENP7 block -4 and SENP8 conf 9.
For O=C(NC(=S)N1CCN(C/C=C/c2ccccc2)CC1)c1c(F)cccc1F the results were SENP1 inh 4, SENP8 block-1 43*, SENP6 block 11, SENP8 block-2 -1, SENP7 block 8 and SENP8 conf 8.
For COc1ccc(NC2CS(=O)(=O)CC2NCc2ccccc2)cc1 (centres undefined) the results were SENP1 inh -2, SENP8 block-1 40*, SENP6 block 7, SENP8 block-2 -3, SENP7 block 3 and SENP8 conf 15.
For CCCCC(=O)Nc1nc2c(OC)cc([N+](=O)[O-])cc2s1 the results were SENP1 inh -5, SENP8 block-1 14, SENP6 block 7, SENP8 block-2 -8 and SENP7 block 4.
`O=C1C2CCCCC2C(=O)N1c1ccc(S(=O)(=O)Nc2ncccn2)cc1` (centres undefined) gave SENP1 inh 4, SENP8 block-1 -10, SENP6 block 19, SENP8 block-2 -4 and SENP7 block -1.
`Cc1ccc(C(=O)N/C(=C/c2ccc(-c3cccc([N+](=O)[O-])c3)o2)C(=O)NC(C)C)cc1` gave SENP1 inh 4, SENP8 block-1 47*, SENP6 block -4, SENP8 block-2 4, SENP7 block 2 and SENP8 conf 12.
`O=C(NC1CCCCC1)C(c1cccnc1)N(C(=O)c1ccc(Cl)nc1)C1CCCCC1` (centres undefined) gave SENP1 inh 6, SENP8 block-1 0, SENP6 block 7, SENP8 block-2 6 and SENP7 block 4.
CC(C)CCSc1cc(NCCO)c([N+](=O)[O-])c2nonc12 was read as SENP1 inh -14, SENP8 block-1 49*, SENP6 block 34, SENP8 block-2 -4, SENP7 block -6 and SENP8 conf 27.
`CCOC(=O)Cn1c2ccc(OC)cc2c2nc3ccccc3nc21` gave SENP1 inh 62, SENP8 block-1 58*, SENP6 block 6, SENP8 block-2 -5, SENP7 block 3 and SENP8 conf 11.
For Cc1ccccc1COc1ccc2oc(C)c(C(=O)O)c2c1 the results were SENP1 inh 2, SENP8 block-1 3, SENP6 block -7, SENP8 block-2 2 and SENP7 block -3.
For Cc1ccc(NC(=S)N/N=C/c2ccc([N+](=O)[O-])s2)cc1 the results were SENP1 inh 0, SENP8 block-1 40*, SENP6 block 24, SENP8 block-2 7, SENP7 block 2 and SENP8 conf 53*.
Screening Cc1ccc(NC(=O)CSc2nc3cc(C(=O)NCC4CCCO4)ccc3c(=O)n2CC2CCCO2)cc1 (centres undefined) returned SENP1 inh 1 and SENP8 block-1 2.
Cc1ccc(-n2[nH]c(C)c(/C=N/Nc3ccc([N+](=O)[O-])cc3[N+](=O)[O-])c2=O)cc1C was read as SENP1 inh 3, SENP8 block-1 40*, SENP6 block -1, SENP8 block-2 9, SENP7 block 5 and SENP8 conf 29.
CCOC(=O)c1ccc(N/C=C/C(=O)c2ccc(OC)c(OC)c2)cc1 was read as SENP1 inh -52, SENP8 block-1 -342, SENP6 block -18, SENP8 block-2 -3 and SENP7 block -6.
